Laboratory results reported in ChEMBL document CHEMBL1124279, “N,N-Dialkylated monophenolic trans-2-phenylcyclopropylamines: novel central 5-hydroxytryptamine receptor agonists” (J Med Chem, 1988).

Tests used:
[1] = biological target: T1, Serotonin (5-HT) receptor (Rattus norvegicus) (UniProt P35563+P35365+P32305+P31388+Q9JJ16+P28564+P30994+Q62758+P08909+P14842+P30940+P35364+P19327+P28565); assay: Evaluated for receptor mediated feedback inhibition of 5-HTP formation in striatum tissue of rat brain when administered subcutaneously; format: functional, tissue-based
In short: (§1)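 Reserpinized male Sprague-Dawley rats (200–300 g), compounds in saline (occasionally a few drops of glacial acetic acid and/or warming), near-neutral pH, given sc at 5 or 10 mL/kg. Reserpine was in acetic acid/5.5% glucose. 5-HTP formation was measured in the brain part. The ED50 is the dose giving a half-maximal decrease, from dose-response curves of four to six doses (n = 3-4).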

[2] = biological target: T1, Serotonin (5-HT) receptor (Rattus norvegicus); assay: Evaluated for receptor mediated feedback inhibition of 5-HTP formation in limbic tissue of rat brain when administered subcutaneously; format: functional, tissue-based; conditions: Limbic system; in short: as §1
[3] = biological target: T1, Serotonin (5-HT) receptor (Rattus norvegicus); assay: Evaluated for receptor mediated feedback inhibition of 5-HTP formation in hemisphere of rat brain when administered subcutaneously; format: functional; in short: as §1

| SMILES | ED50 [1] [µmol/kg] | ED50 [2] [µmol/kg] | ED50 [3] [µmol/kg] |
| --- | --- | --- | --- |
| CCCN(CCC)C1CC1c1cccc(O)c1 (stereo in doubt; 18) | 0.47 | 0.66 | 0.58 |
| CN(C)C1CC1c1cccc(O)c1 (stereo not given) | 8.59 | 10.8 | 25.1 |
| CCCN(CCC)C1CC1c1cccc(O)c1 (single isomer, unassigned; (-)) | 0.28 | 0.34 | 0.35 |
| CCN(CC)C1CC1c1cccc(O)c1 (stereo not given) | 0.32 | 0.34 | 0.4 |
| CCCN(CCC)C1CC1c1ccccc1O (stereo in doubt; 8) | 0.36 | 0.41 | 0.36 |
| CCCN(CCC)[C@@H]1CCc2cccc(O)c2C1 | 0.065 | 0.061 | 0.077 |
| CN(C)C1CC1c1ccccc1O (stereo not given) | 3.45 | 6.2 | 9.31 |
| CCCCN(CCCC)C1CC1c1cccc(O)c1 (stereo not given) | > 50 | > 50 | > 50 |
| CCCN(CCC)C1CC1c1ccc(O)c(O)c1 (stereo not given) | > 50 | > 50 | > 50 |
| CCCN(CCC)C1CC1c1cccc(OC)c1 (stereo not given) | 1.17 | 2.06 | 1.43 |
| CCCN(CCC)C1CC1c1ccc(O)cc1 (stereo not given) | > 50 | > 50 | > 50 |
| CCN(CC)C1CC1c1ccccc1O (stereo not given) | 1.2 | 0.82 | 0.8 |
| CCCN(CCC)C1CC1c1cccc(O)c1 (stereo in doubt; (+)-18) | > 50 | > 50 | > 50 |
| CCCN(CCC)C1CC1c1ccccc1O (single isomer, unassigned; (+)) | 14.5 | > 50 | > 50 |
| CCCN(CCC)C1CC1c1ccccc1O (single isomer, unassigned; (-)) | 0.26 | 0.28 | 0.38 |
| CCCCN(CCCC)C1CC1c1ccccc1O (stereo not given) | > 50 | > 50 | > 50 |
| CCCN(CCC)C1CC1c1ccccc1OC (stereo not given) |  | 0.93 | 0.72 |
